Experimental data from ChEMBL document CHEMBL1130090, “Antitumor agents. 174. 2',3',4',5,6,7-Substituted 2-phenyl-1,8-naphthyridin-4-ones: their synthesis, cytotoxicity, and inhibition of tubulin polymerization” (J Med Chem, 1997).

Experiments:
Type in all cases: functional
786-0 = experiment: Concentration which reduced cell growth to 50 % of level against 786-0 renal cancer line; conditions: Homo sapiens
HCT-116 = experiment: Concentration which reduced cell growth to 50 % of level against HCT116 colon cancer cell line; conditions: Homo sapiens
HL-60 = experiment: Concentration which reduced cell growth to 50 % of level against HL-60 (TB) leukemia cell line; conditions: Homo sapiens
Tumor Cell line = experiment: Cytotoxic effect in human tumor cell lines, tested by the National Cancer Institute; conditions: read-out: Average LogGI50 (converted)
MDA-N = experiment: Concentration which reduced cell growth to 50 % of level against MDA-N breast cancer line; conditions: Homo sapiens
MDA-MB-435 = experiment: Concentration which reduced cell growth to 50 % of level against MDA-MB-435 breast cancer line; conditions: Homo sapiens
NCI-H460 = experiment: Concentration which reduced cell growth to 50 % of level against NCI-H460 non -small-cell lung cancer cell line; conditions: Homo sapiens
OVCAR-3 = experiment: Concentration which reduced cell growth to 50 % of level against OVCAR-3 ovarian cancer line; conditions: Homo sapiens
PC-3 = experiment: Concentration which reduced cell growth to 50 % of level against PC-3 prostate cancer line; conditions: Homo sapiens
SF-295 = experiment: Concentration which reduced cell growth to 50 % of level against SF-295 CNS cancer line; conditions: Homo sapiens
SK-MEL-5 = experiment: Concentration which reduced cell growth to 50 % of level against SK-MEL-5 melanoma cell line; conditions: Homo sapiens
U-251 = experiment: Concentration which reduced cell growth to 50 % of U251 cancer line; conditions: Homo sapiens
Tubulin beta chain = Tubulin beta chain (Bos taurus, UniProt Q6B856); experiment: Inhibition of bovine tubulin polymerization
[1] = target: Tubulin alpha chain (Sus scrofa) (UniProt P02550); experiment: Inhibition of colchicine binding and evaluated only when polymerization IC50 <=1 uM
How it was run: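 Electrophoretically homogeneous bovine brain tubulin (1.0 µM) incubated 20 min at 37 °C with 5.0 µM [3H]colchicine and 5.0 µM inhibitor in 1.0 M monosodium glutamate (pH 6.6), 1 mM MgCl2, 0.1 mM GTP, 5% (v/v) DMSO. Mixtures filtered through two stacked DEAE-cellulose filters and washed with water. Bound radioactivity counted by liquid scintillation.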

Chain of Tubulin beta chain (Q6B856 whole entry): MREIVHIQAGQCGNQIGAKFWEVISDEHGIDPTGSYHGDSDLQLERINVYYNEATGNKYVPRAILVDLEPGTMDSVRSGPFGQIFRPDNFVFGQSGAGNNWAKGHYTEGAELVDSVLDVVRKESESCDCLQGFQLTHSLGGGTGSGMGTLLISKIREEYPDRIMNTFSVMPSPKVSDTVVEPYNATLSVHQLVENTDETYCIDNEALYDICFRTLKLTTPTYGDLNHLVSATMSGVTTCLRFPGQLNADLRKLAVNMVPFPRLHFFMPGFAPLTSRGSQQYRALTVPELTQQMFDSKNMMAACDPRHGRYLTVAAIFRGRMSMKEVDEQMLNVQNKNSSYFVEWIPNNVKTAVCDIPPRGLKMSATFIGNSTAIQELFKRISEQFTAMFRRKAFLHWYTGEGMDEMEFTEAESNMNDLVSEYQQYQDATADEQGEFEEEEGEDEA
Chain of Tubulin alpha chain (Sus scrofa) (P02550 whole entry, looked up): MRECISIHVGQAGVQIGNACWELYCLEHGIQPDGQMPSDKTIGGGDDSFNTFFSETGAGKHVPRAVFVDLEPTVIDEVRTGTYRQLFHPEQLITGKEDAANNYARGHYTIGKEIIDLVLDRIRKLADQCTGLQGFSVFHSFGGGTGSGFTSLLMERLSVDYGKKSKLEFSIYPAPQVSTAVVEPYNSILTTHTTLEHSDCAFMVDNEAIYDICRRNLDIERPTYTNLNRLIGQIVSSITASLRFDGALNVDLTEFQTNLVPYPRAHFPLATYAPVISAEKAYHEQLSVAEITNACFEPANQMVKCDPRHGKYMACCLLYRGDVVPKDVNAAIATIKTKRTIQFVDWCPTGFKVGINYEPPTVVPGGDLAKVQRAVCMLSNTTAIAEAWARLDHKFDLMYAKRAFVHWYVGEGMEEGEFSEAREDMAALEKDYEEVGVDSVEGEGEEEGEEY

| Compound | GI50 (786-0) [µM] | GI50 (HCT-116) [µM] | GI50 (HL-60) [µM] | GI50 (Tumor Cell line) [µM] | GI50 (MDA-N) [µM] | GI50 (MDA-MB-435) [µM] | GI50 (NCI-H460) [µM] | GI50 (OVCAR-3) [µM] | GI50 (PC-3) [µM] | GI50 (SF-295) [µM] | GI50 (SK-MEL-5) [µM] | GI50 (U-251) [µM] | IC50 (Tubulin beta chain) [µM] | inhibition [1] [%] |
| --- | --- | --- | --- | --- | --- | --- | --- | --- | --- | --- | --- | --- | --- | --- |
| COc1ccccc1-c1cc(O)c2c(C)cc(C)nc2n1 | > 100 | 74.1 | 30.2 | 57.5 | 33.1 | 32.4 | 70.8 | 64.6 | 47.9 | 53.7 | 33.9 | > 100 | > 40 | – |
| Cc1cc(C)c2c(O)cc(-c3ccc(F)cc3)nc2n1 | 79.4 | 50.1 | 15.5 | 40.7 | 25.1 | 18.6 | 51.3 | 43.7 | 30.2 | 50.1 | 26.3 | 95.5 | > 40 | – |
| COc1ccc(-c2cc(O)c3ccc(C)nc3n2)cc1 | > 100 | > 100 | > 100 | 91.2 | 55 | 42.7 | > 100 | > 100 | > 100 | 89.1 | 47.9 | > 100 | > 40 | – |
| Cc1cnc2nc(-c3ccc(Cl)cc3)cc(O)c2c1 | 6.31 | 2.82 | 2.24 | 3.72 | 0.562 | 0.603 | 3.89 | 2.24 | 1.15 | 2.4 | 2.19 | 3.02 | 2 | – |
| COc1ccc(/C=C\c2cc(OC)c(OC)c(OC)c2)cc1O [COMBRETASTATIN A4] | – | – | – | 0.00661 | – | – | – | – | – | – | – | – | – | – |
| COc1ccccc1-c1cc(O)c2ccc(C)nc2n1 | > 100 | 38 | 74.1 | 79.4 | 20 | 21.9 | 97.7 | > 100 | > 100 | > 100 | 51.3 | > 100 | > 40 | – |
| COc1cccc(-c2cc(O)c3ccc(C)nc3n2)c1 | – | – | – | – | – | – | – | – | – | – | – | – | 0.75 | – |
| COc1cc([C@@H]2c3cc4c(cc3[C@H](O)[C@H]3COC(=O)[C@H]23)OCO4)cc(OC)c1OC [PODOFILOX] | – | – | – | 0.0288 | – | – | – | – | – | – | – | – | – | 76 |
| Cc1ccc(-c2cc(O)c3ccc(C)nc3n2)cc1 | – | – | – | – | – | – | – | – | – | – | – | – | 4.9 | – |
| Cc1ccc2c(O)cc(-c3ccc(F)cc3)nc2n1 | 41.7 | 33.9 | 14.8 | 32.4 | 11.7 | 5.89 | 33.9 | 32.4 | 20.9 | 37.2 | 31.6 | 37.2 | > 40 | – |
| COc1cccc(-c2cc(O)c3ccccc3n2)c1 | 5.13 | – | 2.09 | 6.17 | – | – | 3.98 | – | – | – | – | 9.55 | – | – |
| Cc1ccc(-c2cc(O)c3c(C)cc(C)nc3n2)cc1 | – | – | – | – | – | – | – | – | – | – | – | – | 9.8 | – |
| COc1cccc(-c2cc(O)c3cccnc3n2)c1 | 0.0617 | 0.0363 | 0.0162 | 0.135 | < 0.01 | < 0.01 | 0.0912 | 0.055 | 0.0933 | 0.0525 | 0.0537 | 0.055 | 0.96 | 27 |
| Cc1ccc2c(O)cc(-c3ccc(Cl)cc3)nc2n1 | 6.31 | 3.31 | 2.95 | 4.9 | 1 | 0.912 | 4.47 | 2.57 | 1.66 | 4.57 | 4.37 | 4.79 | 11 | – |
| COc1cccc(-c2cc(O)c3cc(Cl)cnc3n2)c1 | 0.427 | 0.12 | 0.0269 | 0.0977 | 0.0316 | 0.0324 | 0.0631 | 0.49 | 0.138 | 0.0603 | 0.126 | 0.2 | 0.73 | 35 |
| COc1cc2c(c(OC)c1OC)-c1ccc(OC)c(=O)cc1[C@@H](NC(C)=O)CC2 [COLCHICINE] | – | – | – | 0.0575 | – | – | – | – | – | – | – | – | – | – |

| Compound | GI50 (786-0) [µM] | GI50 (HCT-116) [µM] | GI50 (HL-60) [µM] | GI50 (Tumor Cell line) [µM] | GI50 (MDA-N) [µM] | GI50 (MDA-MB-435) [µM] | GI50 (NCI-H460) [µM] | GI50 (OVCAR-3) [µM] | GI50 (PC-3) [µM] | GI50 (SF-295) [µM] | GI50 (SK-MEL-5) [µM] | GI50 (U-251) [µM] | IC50 (Tubulin beta chain) [µM] | inhibition [1] [%] |
| --- | --- | --- | --- | --- | --- | --- | --- | --- | --- | --- | --- | --- | --- | --- |
| Cc1ccc(-c2cc(O)c3c(C)ccnc3n2)cc1 | – | – | – | – | – | – | – | – | – | – | – | – | 2.9 | – |
| Oc1cc(-c2ccc(Cl)cc2)nc2ncccc12 | 33.9 | 32.4 | 16.6 | 38.9 | 8.32 | 5.89 | 38 | 23.4 | 47.9 | 40.7 | 28.8 | 39.8 | 22 | – |
| Oc1cc(-c2ccc(F)cc2)nc2ncccc12 | 44.7 | 42.7 | 12.9 | 45.7 | 14.1 | 12 | 34.7 | 45.7 | 45.7 | 50.1 | 30.2 | 47.9 | > 40 | – |
| COc1cccc(-c2cc(O)c3cc(Br)cnc3n2)c1 | – | – | – | – | – | – | – | – | – | – | – | – | 1.5 | – |
| COc1cccc(-c2cc(=O)c3ccc(C)nc3[nH]2)c1 | 0.0537 | 0.0468 | 0.0182 | 0.0575 | 0.011 | < 0.01 | 0.0437 | 0.0224 | 0.0331 | 0.0302 | 0.0339 | 0.0537 | – | 29 |
| Cc1ccc(-c2cc(O)c3cc(C)cnc3n2)cc1 | – | – | – | – | – | – | – | – | – | – | – | – | 2.4 | – |
| COc1ccc(-c2cc(O)c3cccnc3n2)cc1 | 56.2 | 17.8 | 12.9 | 38 | 20.9 | 20 | 26.3 | 30.2 | 31.6 | 64.6 | 34.7 | 53.7 | > 40 | – |
| COc1ccc(-c2cc(O)c3c(C)ccnc3n2)cc1 | 25.1 | 6.46 | 4.37 | 12.9 | 2.09 | 2.4 | 6.17 | 13.8 | 18.2 | 19.5 | 3.89 | 6.31 | 8.8 | – |
| Cc1ccnc2nc(-c3ccc(Cl)cc3)cc(O)c12 | 3.98 | 3.72 | 1.78 | 5.13 | 1.32 | 0.759 | 3.72 | 3.16 | 2.88 | 5.37 | 3.47 | 4.57 | 4.8 | – |
| Cc1cnc2nc(-c3ccc(F)cc3)cc(O)c2c1 | 32.4 | 24 | 2.4 | 26.3 | 3.02 | 2.63 | 33.9 | 22.4 | 25.7 | 29.5 | 21.9 | 25.1 | 20 | – |
| COc1ccccc1-c1cc(O)c2cc(C)cnc2n1 | 41.7 | 42.7 | 9.55 | 31.6 | 4.47 | 3.02 | 32.4 | 19.5 | 26.9 | 30.9 | 20.4 | 27.5 | 18 | – |
| COc1cccc(-c2cc(O)c3cc(C)cnc3n2)c1 | 0.0372 | 0.0224 | 0.0191 | 0.0955 | < 0.01 | < 0.01 | 0.0437 | 0.0417 | 0.0427 | 0.0372 | 0.0257 | 0.0447 | 0.8 | 31 |
| COc1ccccc1-c1cc(O)c2cccnc2n1 | 36.3 | 27.5 | 38.9 | 40.7 | 20 | 39.8 | 38.9 | 47.9 | 29.5 | 23.4 | 31.6 | 67.6 | > 40 | – |
| Oc1cc(-c2ccc(F)cc2)nc2ncc(Cl)cc12 | 32.4 | 17 | 3.89 | 21.9 | 2.95 | 2.57 | 30.2 | 17.4 | 21.9 | 21.4 | 6.61 | 29.5 | 16 | – |
| COc1cccc(-c2cc(O)c3c(C)ccnc3n2)c1 | 0.0513 | 0.0447 | 0.0129 | 0.0589 | < 0.01 | < 0.01 | 0.0479 | 0.0257 | 0.0263 | 0.0288 | 0.0224 | 0.0589 | 0.62 | 28 |
